Measurements from the EternaBench riboswitch data.

Test system: MS2 coat protein
Experiment: apparent Kd, MS2 coat protein; higher = weaker binding; RNA-MaP array; FMN 200 µM where present
Method in brief: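 Two titrations, one without ligand and one with constant ligand, were run with SNAP-549-labelled MS2 coat protein from 0.7 or 1.5 nM, doubling to 3 µM. The targets were designs transcribed by stalled E. coli RNA polymerase on Illumina sequencing-chip clusters, in 100 mM Tris-HCl pH 7.5, 80 mM KCl, 4 mM MgCl2, BSA, DTT, yeast tRNA and Tween-20. The apparent Kd is the median of filtered per-cluster binding-curve fits, with green signal normalised to red-channel RNA signal and control-cluster median Fmax.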

[1] = designed as: OFF switch for flavin mononucleotide, no ligand
[2] = ligand present: flavin mononucleotide, designed as: OFF switch for flavin mononucleotide
[3] = designed as: ON switch for flavin mononucleotide, no ligand
[4] = ligand present: flavin mononucleotide, designed as: ON switch for flavin mononucleotide

Row | Sequence | apparent Kd [1] [nM] | apparent Kd [2] [nM] | apparent Kd [3] [nM] | apparent Kd [4] [nM]
1 | GCUAGAUUUGCAGGAUAUUGUAAUUUAUUAUUUCAAGAAGGGCAUUACAUGAGGAUCACCCAUGUCAUCCUAUGGUUUACUAGC | 9.57 | 23.1 |  | 
2 | UGAGCCUCGUGAGGAUAUACAUGAGGAUCACCCAUGUAAUAGGAUGAACGGAGGAAACUCCGAAUGUAGAAGGCACGAGGCUCA | 77.7 | 664 |  | 
3 | AGAAAUCAUGUAGGAUAUGCAUGGCGAAGCUACGCAGAAGGACAUGAGGAUCACCCAUGUUAUAGCGUCCGAGAAAGGAUGCAA | 27.9 | 187 |  | 
4 | AAUUGAAACGUAGGAUAUCGCACAAAUCUAAAACGAGAAGGACGUACAUGAGGAUCACCCAUGUUAAAUGGUGUAGAUUAGAUG | 543 | 636 |  | 
5 | UCGGCGCGAGGAUAUACGUUUGCGCGUUUUCGUUUGCGCGUACAUGAGGAUCACCCAUGUAGAAGGCGCGCCGC | 15.1 | 29.9 |  | 
6 | UGAUCUAUGUAGAAGGCCCAUAUCUGUAUUUAGGGAGGAUAUACAUGAGGAUCACCCAUGUGUAGAGCUGGUGGACUGGUCAGC | 87.8 | 183 |  | 
7 | CGGGAAGUCGUAGGAUAUGGUGAUGUACAUGAGGAUCACCCAUGUCCGUCUUCUCUCACAAGAUGCCAGAAGGGCGACUCCCGG |  |  | 641 | 317
8 | CGGGUCAACAUGAGGAUCACCCAUGUACUGCUAAUGCAGUCACAGGAUAUCUUCGGUAGAUUAGAAGAGAAGGGUGAUGCCCAG |  |  | 136 | 117
9 | GAUCCGUGGCUUUCGCUUUGUUCACAUGAGGAUCACCCAUGUAGAAGGUAGCGGUUGAAUUUCGCUGAGGAUAUACAUAGGUGC | 13.4 | 24.3 |  | 
10 | CCUGGAGGAAAACAGACGAAGUGGCCAGAAGGUGAAUGCCACAUGAGGAUCACCCAUGUUUCGAUCAAGGAUAUGGUUUCUCAC |  |  | 329 | 161
11 | GGUGCACGCACAGGAUAUCCGGCGGAGCUCGUCGGAGAAGGGUGACAUGAGGAUCACCCAUGUACGUGCAACCCAGUUUGAGGG |  |  | 59.6 | 28.5
12 | GCUUCGGCUGUGAGGAUAUCGGGCCCGAAAGGGCCCGAGAAGGCACAUGAGGAUCACCCAUGUAAGGUUGAAGU | 18.8 | 15.4 |  | 
13 | UGAGACCUCACAGGAUAUGCUGGACUUUGUCCAGCAGAAGGGUGAAAACAUGAGGAUCACCCAUGUAUGGUCUCCAAAUUUAAA |  |  | 187 | 13.6
14 | UGUUGAUAGCAGAAGGACAUGAGGAUCACCCAUGUAUGGAUACAAAUUUAUGUAGGAUAUGCUAUUAACUAAGAGUGAGCGUUC | 9.46 | 42.5 |  | 
15 | GGGUACAUCGGAGGAUAUCAUGUAAAUACAUGAGGAUCACCCAUGUCGAUGGAGACAUCGGAGAUUGAGAAGGCCGAUGGACCG |  |  | 163 | 8.74
16 | GGAUGAGCAAUAGGAUAUGCUGGGAUUGAAUGGGUAGAAGGAUUUCUAGUGGGAAAGACAUGAGGAUCACCCAUGUCGCGGCCC |  |  | 23.8 | 25.3
17 | AAUUAUUUUUGAGGAUAUGGUGGUGAAACACCACCAGAAGGCGAAAUAAACAUGAGGAUCACCCAUGUGAGCCUGAUGCUUAUG | 21.1 | 55.8 |  | 
18 | CAUAUCGUACGAGGAUAUAUGAGUCCUACAUGAGGAUCACCCAUGUAGGUGAUCUAACGAGAUUAGUAGAAGGCGUACGAUAUG |  |  | 14.1 | 7.85
19 | UUGCGGUAGGAGAAGGACAGAGGCUUCAUUACAUACAUGAGGAUCACCCAUGUAGGAUAUCCUACCUCACGCGGCCUCCUCCUG | 6.9 | 10.3 |  | 
20 | GUUUUCGCAUGAGGAUAUGCUCGCAUUUCAAGAGCAGAAGGUAUGUCUUUAGACAUGAGGAUCACCCAUGUAUUUAUCAUUGAA |  |  | 101 | 26.2
21 | AUUGUUUAUGUAGGAUAUGCGAGGCGAGCCUAAGCAGAAGGACAUGAGGAUCACCCAUGUAUUGCGGUCUGCGUUCAGAUCGCU | 30.5 | 127 |  | 
22 | ACUUGACAUGAGGAUCACCCAUGUCAGGAUAUAGUAGGACAAAUAAAUAAAAGUUCUACUAGAAGGGACGUGGG | 21.6 | 22.4 |  | 
23 | UUUUAACAUGAGGAUCACCCAUGUGAGGAUAUCGAAAUUUAUAUUUAUAUUAAUAUUACGAGAAGGCACAUUUU | 85.5 | 118 |  | 
24 | CAUUCAUGUCUAGGAUAUGAGUGACAAGCGCGAAGUUUUUUCGCCGCUAGCUCAGAAGGAGACAUGAGGAUCACCCAUGUAAGG | 24.1 | 9.96 |  | 
25 | CUCCAUUCUGGAGGAUAUCAUAGUCGUUGACUAUGAGAAGGUUAGCUAUCUUACAUGAGGAUCACCCAUGUGAUCUACAUGGAG |  |  | 40.5 | 10.8
26 | GUUAUAGGAGGAUAUACAUGAGGAUCACCCAUGUCUCAUCCAUGGCAACGAACCUAUUGUAGAAGGCUUGAAGA | 28.9 | 113 |  | 
27 | AGGAAGUUAGGAUAUGCUGCUCGUCACUUGCGUGAUGAGUAGCAGAAGGAACAUGAGGAUCACCCAUGUAAAGA | 30.8 | 27.2 |  | 
28 | CUUUUGUGAGGAUAUUAGUUGUAAAUAAAUAAAAUUACUACUGAGAAGGCACAUGAGGAUCACCCAUGUUCCUC | 33.3 | 161 |  | 

Row | Sequence | apparent Kd [1] [nM] | apparent Kd [2] [nM] | apparent Kd [3] [nM] | apparent Kd [4] [nM]
29 | GCGUUGAACGAGAAGGCCAAUACAUGAGGAUCACCCAUGUUAAGUUGUUUUGGAGGAUAUCGAACGCAUUCAAUAUUGCAACGC | 6.65 | 5.84 |  | 
30 | AGGCGAGUAGGAUAUGCGUUUUUACGGGAAAGCUGGAUGAUACAUGAGGAUCACCCAUGUAGAAGGGCUCUGAA | 20.6 | 16 |  | 
31 | GCUGCGUAUGAGAAGGCGAUCAUGAAACAUGAUCGAGGAUAUCAUGUUUACAUGAGGAUCACCCAUGUAUGGGUAUAAUGCAGC |  |  | 335 | 18.1
32 | AUAAUGUGAGGAUAUACAUGAGGAUCACCCAUGUAAUUAAAUCGGAGAGCCACAUUUCGUAGAAGGUACAUUUA | 20.7 | 22.6 |  | 
33 | UGGAGGUCAGGAUAUGCAUGGCGGGACUUGCGUCGUGGCGUGCAGAAGGGACAUGAGGAUCACCCAUGUGGAGG | 124 | 121 |  | 
34 | AAUUGACCUGUCAGGAUAUAGAGGGAGACUUACAUCUAGAAGGGACAUGAGGAUCACCCAUGUCAGUUGAGACA | 19.8 | 22.6 |  | 
35 | CCGUUGAUAGGACAGGAUAUGACUGUCGUCACAUGAGGAUCACCCAUGUCCCGGCAAUGCCACCGUUAGAAGGGUCCCGUCUCGG |  |  | 18.8 | 19.2
36 | CGCUGUUGCGCAGGAUAUGCAUUGGAUUACAAUGCAGAAGGGCGAUUACAUGAGGAUCACCCAUGUGUAGACAGUGAAGAAGAG |  |  | 300 | 37.2
37 | AAGAGCGAUUCUCCCUUCCUACAUGAGGAUCACCCAUGUACGAGAAGGCGCCGUUUAUACAACGGUGAGGAUAUCGUGCGUUAC | 4.49 | 4.7 |  | 
38 | GGUACCUUUACAGGAUAUGCUAGCCUUUGGUUAGCAGAAGGGUGAUACAUGAGGAUCACCCAUGUGGUGCCAGGGCGUGAGCCC |  |  | 79.2 | 447
39 | CUUCGACAUGAGGAUCACCCAUGUCAGGAUAUUGUGUAUCUGGUUUUUUACAGAUAGACAAGAAGGGAUGUGUU | 27.1 | 23.4 |  | 
40 | AGAAGAACAUGAGGAUCACCCAUGUUCCUGCUGCUCCACAGACAGGAUAUGGGUGUCGUCGACAAUCAGAAGGGUUCGCGGAGC |  |  | 34.9 | 27.5
41 | AGGCGGGCAGGAUAUGCGUACUGACGGGAAAACUGAAUGGUACAUGAGGAUCACCCAUGUAGAAGGGCUUUGAA | 50.1 | 38.3 |  | 
42 | AUCCACCGCACGGACACGUCGAGUCAGGAUAUACAUGAGGAUCACCCAUGUGAAGGCCGGCUCAUGUAGAAGGGACAGGCGUUG | 10.4 | 22.5 |  | 
43 | UUGGCACAUGAGGAUCACCCAUGUUAGGAUAUUGUGGCAGAAACAGCUGGGAAACGCACGAGAAGGGACACAUA | 33.4 | 38.5 |  | 
44 | AGAAAACAUGAGGAUCACCCAUGUAAGGAUAUGCUAAGGGUGGCUUCGGCCACCCAAUGCAGAAGGUACAAAUA | 49.6 | 59.7 |  | 
45 | GGCAGCUCGUGAGGAUAUACAACACUGCUUCGGCAGUGUAUUAAGAUCACAUGAGGAUCACCCAUGUAGAAGGCACGAGCUGAU | 13.9 | 254 |  | 
46 | GCCCUCUCUGAGGAUAUUAUCUGGUUCGAUUGAUAAGAAGGCAGUACAUGAGGAUCACCCAUGUGGUUCGUUUG | 109 | 303 |  | 
47 | AAUUAAUUAAUACAUGAGGAUCACCCAUGUAAUUAUUAGAUCUAGGAUAUCAGCUCGAAUAGAGCUGAGAAGGAGAUCACAUGU |  |  | 19.4 | 15
48 | ACACAGCGAGGAUAUACAUGAGGAUCACCCAUGUGGUGGCGGUUACGGUAGGACUAGUGUAGAAGGUGCCGUGG | 480 | 414 |  | 
49 | GUUGUUUAUGUAGGAUAUGCGAGGCGAGCCUAAGCAGAAGGACAUGAGGAUCACCCAUGUAUUGCGGUCUGCGUUCAGAUCGCU | 32.4 | 135 |  | 
50 | UUAUUUAUGCAAGGAUAUCAAUUAUAUUGACGUCCUACAUGAGGAUCACCCAUGUUUAGUUUUUUUGAGAAGGUGCAUUGUCUG |  |  | 64.8 | 59.7
51 | AUCCAUUGAGAGAAGGGAGUACAUGAGGAUCACCCAUGUGGUCGUUCAUACUCAGGAUAUCUAACUGGGUUAGUGGCGCACGCC | 166 | 367 |  | 
52 | UCACGGUAUGUAGGAUAUGCAUAGCAUUGCUAUGCAGAAGGACAUGAGGAUCACCCAUGUAUGUAUUCCAUACAAAUCCCGUGU | 5.68 | 5.58 |  | 
53 | GGAUAUAACGUAGGAUAUCUGAGAAAUAGAUGAAGAGAAGGACGACAUGAGGAUCACCCAUGUGAUCUAUCAAUAUUAUACAUG | 452 | 749 |  | 
54 | AAUAAACACACAGGAUAUAGCAUCGUCGUUAUGAACUUAAUGACGACGAUGCUAGAAGGGUGAACACAUGAGGAUCACCCAUGU |  |  | 211 | 35.6
55 | GGUUGGCGAGGAUAUACAUGAGGAUCACCCAUGUGGUCCUGCGGUAGAAUCGCCCUUUGUAGAAGGCGCGGGUC | 69.5 | 72 |  | 
